Laboratory results taken from ChEMBL document CHEMBL4425108, “A Selective and Slowly Reversible Inhibitor of l-Type Amino Acid Transporter 1 (LAT1) Potentiates Antiproliferative Drug Efficacy in Cancer Cells” (J Med Chem, 2016).
Active and inactive are the calls of the source. The rule behind the calls is not given here.

Experiments:
[1] = fCmax in mouse prostate at 23 umol/kg, ip administered as bolus by LC-MS analysis; assay type: ADME, organism-based, Prostate gland; details: in vivo
Outline: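 Male mice (25 ± 5 g) dosed i.p. as a bolus at 23 µmol/kg in DMSO/hydroxypropyl-β-cyclodextrin/saline vehicle, sampled at time points 10–480 min; plasma and tissue homogenates (1:3 water) analysed by LC-MS. […] Mean ± SEM.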

[2] = target: T1, Large neutral amino acids transporter small subunit 1 (Homo sapiens, UniProt Q01650); test: Drug uptake in human MCF7 cells assessed as LAT1 mediated drug transport per mg of protein at 100 uM measured 30 mins after warm wash by HPLC analysis; assay type: ADME, cell-based; details: mcf7, 0.5 h
Outline: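 MCF-7 monolayers were incubated with 100 µM compound in HBSS at 37 °C for 5 or 30 min. Cells got three washes with ice-cold or warm (37 °C) HBSS; in the warm 30 min arm they were washed after 5 min and again after 30 min. Lysates (0.1 M NaOH) were quantified by HPLC-UV against a spiked lysate standard curve and normalised to protein (Bio-Rad assay).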

[3] = Terminal half life in mouse plasma at 23 umol/kg, ip administered as bolus by LC-MS analysis; assay type: ADME, organism-based; details: read-out: beta t1/2
Outline: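 Adult male mice (25 ± 5 g) given a single i.p. bolus of 23 µmol/kg, dosing solution 1.36 mM in 10% (v/v) DMSO, 20% (w/v) hydroxypropyl-β-cyclodextrin, 0.9% NaCl in water. Decapitation at time points 10–480 min; plasma, brain, liver, prostate, kidney, heart collected. Acetonitrile precipitation with repaglinide internal standard, LC-MS (ESI positive). tmax and t½β taken from concentration-time data; mean ± SEM, n=3.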

[4] = target: T1, Large neutral amino acids transporter small subunit 1; test: Competitive binding to LAT1 in human MCF7 cells at 100 uM after 30 mins in presence of OATP 1A2/2B1 inhibitor naringin by HPLC analysis; assay type: cell-based
Outline: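 MCF-7 cells incubated 30 min at 37 °C in HBSS (pH 7.4) holding 100 µM test compound plus 500 µM competitor. Cells washed three times with ice-cold HBSS and lysed in 0.1 M NaOH. Cell-associated compound measured by HPLC against a lysate-spiked standard curve and normalised to protein. Mean ± SD, n=3.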

T1 sequence (Q01650 whole entry): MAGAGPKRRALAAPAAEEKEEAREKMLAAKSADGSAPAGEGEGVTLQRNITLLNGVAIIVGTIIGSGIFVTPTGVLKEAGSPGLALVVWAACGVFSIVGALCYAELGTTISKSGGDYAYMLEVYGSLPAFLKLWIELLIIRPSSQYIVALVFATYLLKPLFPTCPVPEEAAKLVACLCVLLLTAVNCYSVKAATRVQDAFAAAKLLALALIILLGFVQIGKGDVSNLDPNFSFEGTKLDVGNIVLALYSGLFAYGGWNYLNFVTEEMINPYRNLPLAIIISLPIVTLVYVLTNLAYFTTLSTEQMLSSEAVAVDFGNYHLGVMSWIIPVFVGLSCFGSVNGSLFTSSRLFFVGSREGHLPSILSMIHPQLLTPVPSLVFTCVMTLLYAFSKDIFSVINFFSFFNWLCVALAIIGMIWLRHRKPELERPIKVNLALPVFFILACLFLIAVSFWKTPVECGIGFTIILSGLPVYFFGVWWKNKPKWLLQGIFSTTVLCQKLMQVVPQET

What does the source list for `CNC(=O)COc1ccc(-c2c(C#N)c(NC(=O)c3cccc(C[C@H](N)C(=O)O)c3)n3c(nc4ccccc43)c2C#N)cc1`?
fCmax [1]: 0.34 nmol/g; Drug uptake [2]: 0.21 nmol/mg; half-life [3]: 44.9 min; Activity [4]: Active
